Source: PubChem
PAFAH1B2 inh: PAFAH1B2 (human) inhibition; P68402; recombinant PAFAH1B2, FP-rhodamine activity probe, fluorescence polarization; inhibition, % at 3.39 µM; 1.2% of 340,000 active;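 active = inhibition above the mean of all tested compounds plus 3 SD, cut at about 24% in these data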;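 note: 0% = enzyme with DMSO and 100% = wells lacking PAFAH1B2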
Target sequence (P68402 whole entry, looked up): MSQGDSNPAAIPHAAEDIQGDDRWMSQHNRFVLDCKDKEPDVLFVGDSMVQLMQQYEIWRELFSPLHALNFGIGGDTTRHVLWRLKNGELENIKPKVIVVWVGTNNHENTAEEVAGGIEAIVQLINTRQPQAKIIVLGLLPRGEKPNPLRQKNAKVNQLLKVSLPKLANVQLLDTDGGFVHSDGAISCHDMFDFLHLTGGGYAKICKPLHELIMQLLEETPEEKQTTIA
PAFAH2 inh: PAFAH2 (human) inhibition | inhibition, % at 3.39 µM | recombinant PAFAH2, FP-rhodamine activity probe, fluorescence polarization | 0.99% of 340,000 active;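 active = inhibition above the mean over all tested compounds plus 3 SD, cut at about 30% in these data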;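 note: inhibitors block probe labeling of enzyme so polarization drops; 0% = enzyme with DMSO and 100% = wells lacking PAFAH2 protein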
ABHD4 inh: inhibits mouse alpha/beta hydrolase domain 4; 0.54% of 370,000 active; inhibition, % at 8.92 µM; Q8VD66; purified mABHD4, FP-Rh probe fluorescence polarization;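 active = inhibition exceeding the mean over every tested compound plus 3 SD, cut at about 30% in these data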;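 note: 0% = plate median of compound wells and 100% = S159A mutant with DMSO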
Target sequence (Q8VD66 whole entry, looked up, the tested form may be a part): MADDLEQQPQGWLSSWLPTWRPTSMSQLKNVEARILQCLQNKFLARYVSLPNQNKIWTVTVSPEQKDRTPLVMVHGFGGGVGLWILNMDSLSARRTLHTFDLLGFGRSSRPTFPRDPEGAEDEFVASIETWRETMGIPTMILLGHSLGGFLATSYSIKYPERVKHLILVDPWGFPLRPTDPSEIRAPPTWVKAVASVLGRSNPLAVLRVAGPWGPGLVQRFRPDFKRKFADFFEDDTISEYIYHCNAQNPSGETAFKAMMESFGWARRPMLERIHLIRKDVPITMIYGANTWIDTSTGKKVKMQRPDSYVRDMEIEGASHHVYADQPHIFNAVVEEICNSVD
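Test system: mABHD4 protein; Read-out basis: % inhibition; Incubation: 45 min + 60 min at 25 °C; Repeats: single replicate; Technique: fluorescence polarization with parallel and perpendicular emission, 525/598 nm; Compound: 8.92 µM, single dose; Benchmarks: full inhibition S159A mutant plus DMSO, zero as sample-well median.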
HTRA1 inhibitor: blocks human HTRA1 serine peptidase; Q92743; recombinant HTRA1, FP-rhodamine activity-based probe, fluorescence polarization; inhibition, % at 5.96 µM; 0.5% of 340,000 active; AID 504803; in the data active = inhibition above about 36%;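 note: 0% = enzyme with DMSO and 100% = wells lacking enzyme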
pPAFAH inh: inhibitors of human plasma PAF acetylhydrolase (pPAFAH); recombinant pPAFAH, FP-rhodamine probe fluorescence polarization; inhibition, % at 3.39 µM; 1.5% of 330,000 active; AID 463082;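 active = inhibition above the mean inhibition across the screen plus 3 SD, cut at about 25% in these data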;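 note: inhibitors block binding of the rhodamine activity-based probe so polarization drops; 0% = enzyme with DMSO and 100% = wells lacking pPAFAH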
PAFAH1B3 inh: inhibitors of human PAFAH1B3. inhibition, % at 3.39 µM. 0.28% of 340,000 active. recombinant PAFAH1B3, FP-rhodamine probe, fluorescence polarization. Q15102. AID 492972;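 active = inhibition above the screen-wide average of all tested compounds plus 3 SD, cut at about 25% in these data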;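 note: 0% = enzyme with DMSO only and 100% = wells lacking PAFAH1B3 protein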
HTRA1 inh conf: confirmation of human HTRA1 inhibitors | shares compounds with HTRA1 inhibitor | recombinant HTRA1, FP-rhodamine activity-based probe, fluorescence polarization | inhibition, % at 5.96 µM | 66% of 1,600 active | AID 540248;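 active = mean inhibition over three repeats above a set limit taken from the earlier primary screen, cut at about 37% in these data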;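 note: 0% = HTRA1 with DMSO and 100% = wells lacking HTRA1; inhibitors block probe binding so polarization drops and inhibition rises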
mABHD4 conf: ABHD4 (mouse) inhibition, FP confirmation | shares compounds with ABHD4 inh | purified mABHD4, FP-Rh probe fluorescence polarization | inhibition, % at 8.92 µM | 55% of 1,800 active | AID 720658;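 active = mean inhibition across replicates above the hit cutoff set in the primary screen, cut at about 30% in these data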;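 note: 0% = wild-type ABHD4 with DMSO and 100% = catalytically dead S159A mutant with DMSO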
Numbers without * were called inactive; . = not tested or not shown; + = active, no number. Shown are actives, neighbours in structure and some others; about 2.8% of the full set was active somewhere.

SMILES	PAFAH1B2 inh	PAFAH2 inh	ABHD4 inh	HTRA1 inhibitor	pPAFAH inh	PAFAH1B3 inh	HTRA1 inh conf	mABHD4 conf
NNC(=O)c1cc(O)c(O)c(O)c1	7	2	36*	79*	30*	10	21	6
COC(=O)C1CN(Cc2cn(Cc3ccccc3)nn2)CCS(=O)(=O)N1Cc1ccc(C)cc1 (stereo unspecified)	.	.	7	.	.	.	.	.
COc1cc2nc(-c3ccccc3C)oc(=O)c2cc1OC	1	6	-10	0	1	10	.	.
CCC(C)[C@H]1CNCCN1CCc1cc(C(F)(F)F)cc(C(F)(F)F)c1 (stereo partly specified)	2	9	4	8	-3	0	.	.
O=C(Nc1ccc2nsnc2c1)N1CCCCC1	1	7	-2	5	4	-3	.	.
CCOC(=O)c1sc(N=NC2=C(O)CCCC2=O)c(C(=O)OCC)c1C	-5	10	52*	48*	28*	2	38*	34*
O=[N+]([O-])c1cc(Cl)cc(/C=N\Nc2ccccn2)c1O	4	12	21	31	4	7	.	.
COc1ccc(S(=O)(=O)N2CCOCC2)cc1NC(=O)CN1CCCCCC1	-2	4	-3	6	0	3	.	.
COc1cccc(CC(=O)N(Cc2ccccc2)c2ccccc2C(=O)Nc2cc(OC)ccc2OC)c1	.	.	-8	.	.	.	.	.
CC(C)(C)c1cc(OS(C)(=O)=O)ccc1O	10	-3	-7	-7	4	7	.	.
CN(C(=S)Nc1ccc(Oc2ccccc2)cc1)c1ccc(O)cc1	5	-9	35*	45*	27*	8	-13	6
Nc1cc2c(cc1O)CCCC2	9	3	30*	44*	31*	3	30	28
COc1ccc2c3c(cccc13)C(=O)CC2	100*	126*	87*	141*	.	110*	3	5
Nc1ccc2ccccc2c1N=Nc1ccccc1	6	-3	39*	59*	.	8	53*	39*
Cc1ccc2c(c1)c1c3n2CC(=C2C(=O)OC(C)(C)OC2=O)NC3CCC1 (stereo unspecified)	3	22	37*	51*	29*	13	61*	30*
Cc1[nH]n(-c2ncc(-c3ccccc3)s2)c(=O)c1C(c1ccc(Br)cc1)C(C#N)C#N (stereo unspecified)	2	30	51*	39*	27*	11	30	43*
Cc1cccc(NC(=S)N/N=C/c2ccc([N+](=O)[O-])s2)c1	6	0	-3	60*	19	22	67*	.
COC(=O)c1ccc(C(=O)OC)c(NC(=O)CSc2n[nH]c(N)n2)c1	-1	-1	-6	5	3	0	.	.
COc1cccc2c1C(=O)c1c(O)c3c(c(O)c1C2=O)C[C@](O)(C(C)=O)C[C@H]3O[C@@H]1C[C@@H](N)[C@@H](O)[C@@H](C)O1	49*	51*	68*	68*	57*	43*	72*	61*
CCC(=O)NC(c1ccc(C)cc1)c1ccc2cccnc2c1O (stereo unspecified)	4	2	16	64*	8	8	76*	.
COc1ccc(CN2C(=O)N3Cc4ccccc4C3CS2(=O)=O)cc1 (stereo unspecified)	.	.	0	.	.	.	.	.
Cc1ccc(C(=O)N/N=C/c2c(O)ccc3ccccc23)cn1	19	7	17	62*	31*	25	49*	.
CCC[C@H]1[C@@H](N(C)Cc2cccs2)CC[C@@]23CCCN2C(=O)CCC[C@@H]13	.	.	-9	.	.	.	.	.
CCS(=O)(=O)c1ccc(O)c(NC(=O)CCCC(=O)O)c1	-1	4	-5	1	3	-5	.	.
N#CC1=C2N=C(N)c3c(sc4c3CCCCC4)N2C2=C(C(=O)CCC2)C1c1ccccc1 (stereo unspecified)	7	12	32*	40*	30*	12	9	-26
SMILES	PAFAH1B2 inh	PAFAH2 inh	ABHD4 inh	HTRA1 inhibitor	pPAFAH inh	PAFAH1B3 inh	HTRA1 inh conf	mABHD4 conf
O=C1C=C(c2c(O)ccc3ccccc23)c2ccccc2C1=O	5	-5	52*	46*	.	13	48*	55*
CCCCNS(=O)(=O)CC1NCc2cc(F)ccc21 (stereo unspecified)	.	.	-5	.	.	.	.	.
C=CCn1c(SCC(=O)c2ccc(O)c(O)c2)nnc1-c1ccccc1OC	7	22	29*	59*	27*	13	49*	10
COc1cccc(NC(=O)N2CC[C@@H]3[C@H]2c2cc(-c4cccc(C#N)c4)ccc2N(C)[C@@H]3CO)c1	.	.	10	.	.	.	.	.
Cc1c2ccccc2nc2c(F)c(NC(C)C)c(F)c(F)c12	6	12	47*	57*	16	7	26	27
Cn1c(=O)c(NCCO)c2c3c(cccc31)C(=O)c1ccccc1-2	41*	58*	93*	60*	95*	41*	72*	85*
O=C(NCCCc1ccccc1)[C@H](CO)NC1(C(=O)NCCc2c[nH]c3ccccc23)CCCCC1	.	.	2	.	.	.	.	.
COc1cccc(/C=N/NC(=O)c2c(C)nc3ccc(Cl)cn23)c1O	8	19	35*	62*	24	20	65*	55*
O=C(N/N=C/c1c(O)ccc2ccccc12)c1ccc(Br)o1	12	14	38*	48*	29*	35*	42*	10
CCN(CC)c1ccc(C(=C2C=CC(=[N+](CC)CC)C=C2)c2ccc(N(CC)CC)cc2)cc1	5	3	110*	83*	.	-1	86*	125*
O=C(Nc1cccc2[nH]ncc12)NS(=O)(=O)c1ccccc1	9	6	98*	44*	11	5	7	8
Cc1ccc(C(=O)C2CCN(CC(=O)N(C)C3CCCCC3)CC2)cc1	.	.	6	.	.	.	.	.
CC(C)c1ccc(N2C(=O)CC(Sc3ncn[nH]3)C2=O)cc1 (stereo unspecified)	17	-8	-1	-9	3	0	.	.
O=C(CSc1nnnn1-c1ccc(F)cc1)c1ccc(O)c(O)c1	9	19	30*	41*	31*	4	53*	15
Cn1cc(C(=O)N/N=C/c2c(O)ccc3ccccc23)ccc1=O	13	11	31*	62*	19	6	42*	30*
O=C(O)CCCCCN1C(=O)/C(=C\c2ccc(-c3ccc(Cl)cc3)o2)SC1=S	-2	3	1	2	1	4	.	.
COc1ccc(/C(N)=N/OC(=O)Cc2ccc(C)cc2)cc1	9	10	-10	-13	6	2	.	.
Cc1ccc(S(=O)(=O)c2cc(Nc3ccccc3)ccc2O)cc1	4	18	19	16	19	-1	.	.
COc1cc(OC)c(C2Nc3cccc4cccc(c34)N2)c(OC)c1	2	12	50*	52*	.	15	19	36*
